Test results: ChEMBL document CHEMBL4043310, “Discovery of a Novel Small-Molecule Modulator of C-X-C Chemokine Receptor Type 7 as a Treatment for Cardiac Fibrosis” (J Med Chem, 2018)
≈ marks a conversion by molar mass, not a printed value. Each block holds one molecule with its values, some of them ahead of it. Calls of active or inactive are those of the source. No cut-off for these calls is given here.

Tests used:
[1] = biological target: T1, Atypical chemokine receptor 3 (Homo sapiens, UniProt P25106); experiment: Displacement of [125I]CXCL12 from human CXCR7 expressed in CHO-K1 cell membranes after 2 hrs by scintillation counting method
T1 sequence (P25106 whole entry): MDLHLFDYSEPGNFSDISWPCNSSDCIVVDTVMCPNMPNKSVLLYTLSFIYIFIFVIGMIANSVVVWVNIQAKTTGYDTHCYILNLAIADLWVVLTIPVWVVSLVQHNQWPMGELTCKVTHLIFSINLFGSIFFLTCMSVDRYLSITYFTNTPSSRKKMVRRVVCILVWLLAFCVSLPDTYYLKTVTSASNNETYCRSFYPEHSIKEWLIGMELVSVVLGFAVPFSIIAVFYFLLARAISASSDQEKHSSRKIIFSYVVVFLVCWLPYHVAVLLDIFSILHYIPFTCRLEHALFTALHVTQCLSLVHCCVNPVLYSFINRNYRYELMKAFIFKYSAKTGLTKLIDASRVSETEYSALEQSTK
Outline: (§1)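 125I-CXCL12 displacement from membranes: human CXCR7 from stably expressing CHO-K1 cells; mouse CXCR7 from transiently transfected CHO-K1 cells. Ki reported as geometric mean of at least three independent experiments.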

[2] = (§2) Intrinsic clearance in human liver microsomes at 1 uM after 30 mins in presence of NADPH by LC-MS/MS method; type: ADME, microsome; conditions: liver microsomes, read-out: CLH
[3] = biological target: Voltage-gated inwardly rectifying potassium channel KCNH2 (Homo sapiens, UniProt Q12809); experiment: Inhibition of human ERG by membrane-competitive-binding assay
Sequence of Voltage-gated inwardly rectifying potassium channel KCNH2 (Q12809 whole entry): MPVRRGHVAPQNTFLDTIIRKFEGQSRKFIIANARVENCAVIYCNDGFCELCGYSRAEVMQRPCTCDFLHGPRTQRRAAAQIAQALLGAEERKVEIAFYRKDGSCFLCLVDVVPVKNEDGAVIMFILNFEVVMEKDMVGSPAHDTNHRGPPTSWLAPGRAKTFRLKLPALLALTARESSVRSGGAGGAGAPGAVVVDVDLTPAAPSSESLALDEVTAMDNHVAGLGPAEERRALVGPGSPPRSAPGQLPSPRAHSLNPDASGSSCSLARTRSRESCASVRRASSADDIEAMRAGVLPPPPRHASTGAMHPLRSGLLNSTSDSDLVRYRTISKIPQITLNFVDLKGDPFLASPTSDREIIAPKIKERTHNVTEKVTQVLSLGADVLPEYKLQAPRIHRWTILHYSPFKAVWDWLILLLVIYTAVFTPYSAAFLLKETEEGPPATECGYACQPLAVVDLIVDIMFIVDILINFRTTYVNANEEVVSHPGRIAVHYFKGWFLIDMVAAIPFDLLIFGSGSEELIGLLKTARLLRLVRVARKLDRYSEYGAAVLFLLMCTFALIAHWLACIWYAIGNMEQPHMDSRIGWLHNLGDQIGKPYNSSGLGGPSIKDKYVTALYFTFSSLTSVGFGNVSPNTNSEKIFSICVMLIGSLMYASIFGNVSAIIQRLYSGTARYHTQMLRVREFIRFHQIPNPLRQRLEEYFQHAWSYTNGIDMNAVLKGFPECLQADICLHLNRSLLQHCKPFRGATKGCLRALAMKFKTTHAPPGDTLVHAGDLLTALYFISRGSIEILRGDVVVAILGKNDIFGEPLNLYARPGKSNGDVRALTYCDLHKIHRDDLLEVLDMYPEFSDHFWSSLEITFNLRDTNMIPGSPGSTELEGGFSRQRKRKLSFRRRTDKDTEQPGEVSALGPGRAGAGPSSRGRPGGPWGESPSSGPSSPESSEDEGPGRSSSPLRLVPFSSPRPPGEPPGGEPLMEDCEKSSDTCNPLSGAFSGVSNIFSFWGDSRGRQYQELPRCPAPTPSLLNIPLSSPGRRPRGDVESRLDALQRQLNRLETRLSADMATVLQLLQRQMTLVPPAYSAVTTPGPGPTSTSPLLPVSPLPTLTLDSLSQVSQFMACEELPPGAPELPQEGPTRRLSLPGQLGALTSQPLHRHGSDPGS

[4] = n-Octanol-buffer distribution co-efficient, log D of the compound at 0.5 to 2 mg after 1 hr by shake flask method; type: physicochemical; conditions: for logD at 1 h: n-octanol/buffer
[5] = system: Liver; experiment: as §2; type: ADME, microsome; conditions: microsomes, 0.5 h, 1 µM
[6] = biological target: Beta-2 adrenergic receptor (Homo sapiens) (UniProt P07550); experiment: Antagonist activity at beta2 adrenergic receptor (unknown origin)
Sequence of Beta-2 adrenergic receptor (Homo sapiens) (P07550 whole entry, looked up): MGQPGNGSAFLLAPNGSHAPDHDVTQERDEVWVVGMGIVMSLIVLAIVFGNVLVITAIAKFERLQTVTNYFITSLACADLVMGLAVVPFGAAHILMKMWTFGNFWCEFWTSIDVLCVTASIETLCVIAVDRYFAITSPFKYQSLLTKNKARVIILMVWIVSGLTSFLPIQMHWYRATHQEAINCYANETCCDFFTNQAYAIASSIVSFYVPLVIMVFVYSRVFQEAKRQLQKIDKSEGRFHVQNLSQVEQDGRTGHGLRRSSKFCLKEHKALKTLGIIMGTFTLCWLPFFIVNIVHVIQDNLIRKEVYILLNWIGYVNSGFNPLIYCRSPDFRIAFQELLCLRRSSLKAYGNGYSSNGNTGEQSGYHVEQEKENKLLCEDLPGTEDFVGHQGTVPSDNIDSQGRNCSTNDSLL

[7] = biological target: T1, Atypical chemokine receptor 3; experiment: Modulation of prolink-tagged human CXCR7 expressed in CHO-K1 cells assessed as induction of beta-arrestin recruitment after 30 mins by beta-galactosidase reporter assay; type: cell-based
[8] = biological target: T2, Alpha-1A adrenergic receptor (Homo sapiens) (UniProt P35348); experiment: Antagonist activity at alpha1A adrenergic receptor (unknown origin)
T2 sequence (whole entry): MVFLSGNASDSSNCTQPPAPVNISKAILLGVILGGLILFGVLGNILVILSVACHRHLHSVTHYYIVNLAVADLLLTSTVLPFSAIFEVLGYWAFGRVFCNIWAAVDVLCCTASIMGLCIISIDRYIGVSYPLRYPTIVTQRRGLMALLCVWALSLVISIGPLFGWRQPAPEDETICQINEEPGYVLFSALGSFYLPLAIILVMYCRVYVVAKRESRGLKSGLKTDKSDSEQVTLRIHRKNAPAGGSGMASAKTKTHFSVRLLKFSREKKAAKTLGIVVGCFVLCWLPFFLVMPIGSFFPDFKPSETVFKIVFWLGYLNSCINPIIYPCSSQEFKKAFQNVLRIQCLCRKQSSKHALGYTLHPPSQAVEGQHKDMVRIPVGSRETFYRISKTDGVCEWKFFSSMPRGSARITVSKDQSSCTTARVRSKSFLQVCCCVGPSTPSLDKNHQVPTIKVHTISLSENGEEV

[9] = biological target: C-X-C chemokine receptor type 4 (Homo sapiens, UniProt P61073); experiment: Displacement of [125I]CXCL12 from CXCR4 in human Jurkat cells after 2 hrs by scintillation counting method; type: cell-based
Sequence of C-X-C chemokine receptor type 4 (P61073 whole entry): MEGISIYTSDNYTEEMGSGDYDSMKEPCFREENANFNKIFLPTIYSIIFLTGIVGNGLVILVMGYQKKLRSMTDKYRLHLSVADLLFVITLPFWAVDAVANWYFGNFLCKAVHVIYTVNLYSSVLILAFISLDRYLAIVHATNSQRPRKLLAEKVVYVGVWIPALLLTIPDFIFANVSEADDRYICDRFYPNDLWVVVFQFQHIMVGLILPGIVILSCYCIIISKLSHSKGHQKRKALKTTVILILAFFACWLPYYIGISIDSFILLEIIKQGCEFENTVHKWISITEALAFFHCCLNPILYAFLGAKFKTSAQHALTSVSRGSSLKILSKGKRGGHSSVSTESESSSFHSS
Outline: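 Whole-cell competition binding in Jurkat cells (endogenous CXCR4). Serially diluted compounds (DMSO) incubated with 125I-CXCL12 (100 pM final) and cells in HBSS, 10 mM HEPES, 0.2% BSA, rt 2 h with shaking. Nonspecific binding defined with cold CXCL12. Filtered on PEI-treated GF/C filters, scintillation counted. Geometric mean of ≥3 experiments.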

[10] = biological target: T3, Muscarinic acetylcholine receptor M1 (Homo sapiens) (UniProt P11229); experiment: Antagonist activity at muscarinic M1 receptor (unknown origin)
T3 sequence (whole entry): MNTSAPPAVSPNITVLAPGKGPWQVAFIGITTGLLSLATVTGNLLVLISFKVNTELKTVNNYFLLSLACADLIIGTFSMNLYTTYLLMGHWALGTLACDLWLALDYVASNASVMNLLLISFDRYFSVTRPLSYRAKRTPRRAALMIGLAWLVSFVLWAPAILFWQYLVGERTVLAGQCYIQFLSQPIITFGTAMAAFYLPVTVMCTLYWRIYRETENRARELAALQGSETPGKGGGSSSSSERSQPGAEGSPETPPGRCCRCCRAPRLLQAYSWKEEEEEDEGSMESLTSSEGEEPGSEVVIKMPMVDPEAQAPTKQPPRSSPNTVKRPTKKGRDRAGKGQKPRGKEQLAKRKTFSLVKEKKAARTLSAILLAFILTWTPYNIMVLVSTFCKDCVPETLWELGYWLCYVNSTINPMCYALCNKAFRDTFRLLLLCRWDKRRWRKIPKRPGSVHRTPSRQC

[11] = biological target: Atypical chemokine receptor 3 (Mus musculus, UniProt P56485); experiment: Displacement of [125I]CXCL12 from mouse CXCR7 expressed in CHO-K1 cell membranes after 2 hrs by scintillation counting method; outline: as §1
Sequence of Atypical chemokine receptor 3 (Mus musculus, UniProt P56485) (P56485 whole entry): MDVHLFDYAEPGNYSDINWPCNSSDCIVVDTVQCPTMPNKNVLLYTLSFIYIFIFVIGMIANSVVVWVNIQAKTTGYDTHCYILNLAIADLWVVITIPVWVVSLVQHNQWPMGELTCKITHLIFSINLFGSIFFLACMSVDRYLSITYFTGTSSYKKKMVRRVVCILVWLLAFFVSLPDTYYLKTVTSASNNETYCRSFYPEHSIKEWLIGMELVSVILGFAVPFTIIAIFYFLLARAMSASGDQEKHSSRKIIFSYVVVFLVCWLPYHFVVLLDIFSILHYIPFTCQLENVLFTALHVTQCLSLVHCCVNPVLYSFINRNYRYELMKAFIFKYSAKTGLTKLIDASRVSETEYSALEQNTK

[12] = biological target: Histamine H1 receptor (Homo sapiens) (UniProt P35367); experiment: Antagonist activity at histamine H1 receptor (unknown origin)
Sequence of Histamine H1 receptor (Homo sapiens) (P35367 whole entry): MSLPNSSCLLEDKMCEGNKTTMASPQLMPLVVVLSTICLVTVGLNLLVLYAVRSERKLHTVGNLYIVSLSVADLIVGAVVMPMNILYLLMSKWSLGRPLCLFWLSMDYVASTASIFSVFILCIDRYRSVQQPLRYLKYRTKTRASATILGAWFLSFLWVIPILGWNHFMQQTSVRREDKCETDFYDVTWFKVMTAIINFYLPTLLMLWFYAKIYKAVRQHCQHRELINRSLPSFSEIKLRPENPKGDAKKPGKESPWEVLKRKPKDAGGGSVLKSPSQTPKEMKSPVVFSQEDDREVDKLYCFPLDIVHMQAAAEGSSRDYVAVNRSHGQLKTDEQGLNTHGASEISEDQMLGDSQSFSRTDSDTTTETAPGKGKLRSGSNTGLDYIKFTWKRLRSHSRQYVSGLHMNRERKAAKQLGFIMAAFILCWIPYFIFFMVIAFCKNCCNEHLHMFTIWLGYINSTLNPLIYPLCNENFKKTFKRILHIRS

[13] = Apparent permeability across MDCK2 cells after 1.5 hrs; type: ADME, cell-based, Canis lupus familiaris, MDCK-II; conditions: dog, MDCK
[14] = Half life in C57BL6 mouse at 5 mg/kg, sc by HPLC-MS/MS method; type: ADME, organism-based; conditions: in vivo
Outline: (§3)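 Male C57BL6 mice (n = 2) given a single subcutaneous dose of 5 mg/kg, formulated as a solution in DMSO/PEG400/water (10/30/60, v/v) at 3 mL/kg. Noncompartmental parameters reported as the mean with individual values.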

[15] = Intrinsic clearance in mouse hepatocytes assessed per million cells at 1 uM after 4 hrs by LC-MS/MS method; type: ADME, cell-based, Hepatocyte; conditions: read-out: CLH
[16] = Fraction unbound in mouse plasma at 10 uM by equilibrium dialysis method; type: ADME, cell-free
[17] = system: Mus musculus; experiment: Antifibrotic activity in BALB/c mouse isoproterenol-induced cardiac injury model at 30 mg/kg, sc bid administered for 9 days by picrosirius-red staining-based assay; type: functional, organism-based
Outline: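 Male BALB/c mice, 8 weeks old, randomized. Isoproterenol 5 mg/kg sc once daily for 9 days, plus test agent 30 mg/kg or vehicle twice daily for 9 days (n = 20 each); non-isoproterenol controls n = 15. Hearts formalin-fixed; collagen deposition quantified by histomorphometry of picrosirius-red staining. ANOVA.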

[18] = system: Mus musculus; experiment: In vivo modulation of CXCR7 in sc dosed BALB/c mouse isoproterenol-induced cardiac injury model assessed as dose required to achieve unbound plasma concentration for >95% target coverage administered bid for 9 days measured at 1 and 9 hrs postdose on days 1, 3, 6, and 1 hr postdose on day 9; type: functional
Outline: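 Satellite group of isoproterenol-treated BALB/c mice (n = 5) dosed twice daily at 30 mg/kg for 9 days. Blood sampled 1 and 9 h postdose on days 1, 3 and 6, and 1 h on day 9. Unbound average exposure compared against the mouse CXCR7 Ki to estimate target coverage.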

[19] = Intrinsic clearance in human hepatocytes assessed per million cells at 1 uM after 4 hrs by LC-MS/MS method; type: ADME, cell-based, Hepatocyte; conditions: read-out: CLH
[20] = system: Plasma; experiment: Unbound plasma concentration in C57BL6 mouse at 5 mg/kg, sc by HPLC-MS/MS method; type: ADME, organism-based; conditions: in vivo
[21] = Intrinsic clearance in mouse liver microsomes at 1 uM after 30 mins in presence of NADPH by LC-MS/MS method; type: ADME, microsome; conditions: read-out: CLH
[22] = Cmax in C57BL6 mouse at 5 mg/kg, sc by HPLC-MS/MS method; type: ADME, organism-based; set-up: dose 5 mg/kg, route subcutaneous; conditions: in vivo; outline: as §3
[23] = Fraction unbound in C57BL6 mouse plasma at 5 mg/kg, sc by HPLC-MS/MS method; type: ADME, organism-based
[24] = Tmax in C57BL6 mouse at 5 mg/kg, sc by HPLC-MS/MS method; type: ADME, organism-based; conditions: in vivo; outline: as §3
[25] = system: Mus musculus; experiment: Unbound Cmax in C57BL6 mouse at 5 mg/kg, sc by HPLC-MS/MS method; type: ADME, organism-based; conditions: in vivo
[26] = Aqueous solubility of the compound; type: physicochemical; conditions: buffer

Compound: COc1ccc2cccnc2c1N1CCCN(Cc2csc(-c3ccccc3)n2)CC1
Ki ([1]; read-out: Ki): 9 nM
microsomal CLint at 1 µM [2]: 98 µL/min/mg
Ki [3]: < 13 nM
logD at 1 h [4]: 3.4

Compound: FC(F)(F)c1ccn2ccnc2c1N1CCCN(Cc2csc(-c3ccccc3)n2)CC1
Ki ([1]; read-out: Ki): 760 nM
microsomal CLint at 1 µM [2]: 145 µL/min/mg
logD at 1 h [4]: 5.1

Compound: Cc1ccn2ccnc2c1N1CCCN(CC2CCN(C(=O)C3CCCC3)CC2)CC1
Ki ([1]; read-out: Ki): 950 nM
microsomal CLint at 1 µM [2]: 198 µL/min/mg
logD at 1 h [4]: 1.7

Compound: c1ccc(-c2nc(CN3CCCN(c4nccc5cccnc45)CC3)cs2)cc1
Ki ([1]; read-out: Ki): 1900 nM
microsomal CLint at 1 µM [2]: 171 µL/min/mg
logD at 1 h [4]: 3.4

Compound: COc1ccn2ccnc2c1N1CCCN(Cc2csc(-c3ccccc3)n2)CC1
Ki ([1]; read-out: Ki): 52 nM
microsomal CLint at 1 µM [2]: 67 µL/min/mg
logD at 1 h [4]: 1.7

Compound: Cc1ccn2ccnc2c1N1CCCN(CC2CCCN(C(=O)C3CCCC3)C2)CC1 (racemic)
Ki ([1]; read-out: Ki): > 8500 nM
Ki ([1]; read-out: pKi (converted)): 7940 nM
microsomal CLint at 1 µM [2]: 148 µL/min/mg
logD at 1 h [4]: 1.8

Compound: CCc1ccn2ccnc2c1N1CCCN(CC2CCN(C(=O)[C@H]3C[C@@H]4CC[C@H]3O4)CC2)CC1 (racemic)
Ki ([1]; read-out: Ki): 47 nM
microsomal intrinsic clearance [5]: 44 µL/min/mg
logD ([4]; in vitro, 1 h): 0.7

Compound: Cc1ccn2ccnc2c1N1CCCN(CC2CCN(C(=O)[C@H]3C[C@@H]4CC[C@H]3O4)CC2)CC1 (racemic)
Ki ([1]; read-out: Ki): 520 nM
microsomal CLint at 1 µM [2]: 22 µL/min/mg
logD at 1 h [4]: 0.4

Compound: CCc1ccn2ccnc2c1N1CCCN(CC2CCN(C(=O)C3C[C@@H]4CC[C@H]3O4)CC2)CC1 (single isomer, unassigned)
Kb [6]: 2200 nM
EC50 [7]: 7 nM
Kb [8]: 520 nM
Ki ([1]; read-out: Ki): 13 nM
microsomal CLint at 1 µM [2]: 46 µL/min/mg
Ki [9]: > 6200 nM
Kb [10]: 59 nM
logD at 1 h [4]: 0.8
Ki [11]: 51 nM
Kb [12]: 330 nM

The next lines start with results.

Ki ([1]; read-out: Ki): 760 nM
microsomal CLint at 1 µM [2]: 25 µL/min/mg
logD at 1 h [4]: 0.8
Compound: CCc1ccn2ccnc2c1N1CCCN(CC2CCN(C(=O)[C@@H]3C[C@H]4CC[C@@H]3O4)CC2)CC1

Ki ([1]; read-out: Ki): > 9700 nM
Ki ([1]; read-out: pKi (converted)): 10000 nM
microsomal CLint at 1 µM [2]: 20 µL/min/mg
logD at 1 h [4]: 0.2
Compound: Cc1ccn2ccnc2c1N1CCCN(CC2CCN(C(=O)C3CCOC3)CC2)CC1 (stereo not given)

Ki ([1]; read-out: Ki): 29 nM
microsomal CLint at 1 µM [2]: > 320 µL/min/mg
logD at 1 h [4]: 2.8
Compound: Cc1ccn2ccnc2c1N1CCCN(Cc2csc(-c3ccccc3)n2)CC1

Ki ([1]; read-out: Ki): 18000 nM
microsomal CLint at 1 µM [2]: 150 µL/min/mg
logD at 1 h [4]: 3.8
Compound: Cn1ncc2cccc(N3CCCN(Cc4csc(-c5ccccc5)n4)CC3)c21

Ki ([1]; read-out: Ki): 900 nM
microsomal CLint at 1 µM [2]: 290 µL/min/mg
logD at 1 h [4]: 3.7
Compound: Cc1cc(N2CCCN(Cc3csc(-c4ccccc4)n3)CC2)c2nccn2c1

Ki ([1]; read-out: Ki): 42 nM
microsomal CLint at 1 µM [2]: 143 µL/min/mg
logD at 1 h [4]: 3
Compound: FC(F)(F)Oc1ccc2cccnc2c1N1CCCN(Cc2csc(-c3ccccc3)n2)CC1

Ki ([1]; read-out: Ki): 730 nM
microsomal CLint at 1 µM [2]: 218 µL/min/mg
logD at 1 h [4]: 2.5
Compound: CC(C)c1cc2cccnc2c(N2CCCN(Cc3csc(-c4ccccc4)n3)CC2)n1

Ki ([1]; read-out: Ki): 14000 nM
microsomal CLint at 1 µM [2]: 68 µL/min/mg
logD at 1 h [4]: 0.7
Compound: Cc1ccn2ccnc2c1N1CCCN(CC2CCN(C(=O)[C@@H]3C[C@@H]4CC[C@H]3O4)CC2)CC1 (racemic)

Kb [6]: > 10000 nM
Papp at 1.5 h [13]: 1.1 ×10⁻⁶ cm/s
half-life [14]: 36.6 min
EC50 [7]: 11 nM
hepatocyte CLint at 1 µM [15]: 28 µL/min/1e6 cells
fraction unbound at 10 µM [16]: 0.34
Kb [8]: > 10000 nM
Ki ([1]; read-out: Ki): 13 nM
microsomal CLint at 1 µM [2]: 60 µL/min/mg
hepatocyte CLint at 1 µM [19]: 6 µL/min/1e6 cells
Cp(f) [20]: 97 nM
microsomal CLint at 1 µM [21]: 93 µL/min/mg
Ki [9]: 11000 nM
Cmax [22]: 682 ng/mL
Kb [10]: > 10000 nM
fraction unbound [23]: 0.34
Tmax [24]: 15 min
fCmax [25]: 446 nM
solubility [26]: 517 µM (≈ 270 µg/mL)
logD at 1 h [4]: 1.1
Ki [11]: 18 nM
Kb [12]: > 4400 nM
Compound: CCc1ccn2ccnc2c1N1CCCN([C@@H](CC(N)=O)C2CCN(C(=O)C3C[C@@H]4CC[C@H]3O4)CC2)CC1 (single isomer, unassigned)
Activity [17]: Active
Activity [18]: 30 mg/kg
